Measurements taken from ChEMBL document CHEMBL1687762, “Aerosol therapy with colistin methanesulfonate: a biopharmaceutical issue illustrated in rats” (Antimicrob Agents Chemother, 2010).

How the values were obtained:
[1] = tested on: Rattus norvegicus; assay: Cmax in Sprague-Dawley rat at 15 mg/kg administered via intratracheal nebulization; assay type: ADME, organism-based; set-up: dose 15 mg/kg, route endotracheal; conditions: in vivo, inhaled_or_intranasal
How it was run: (§1)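 Male Sprague-Dawley rats (280–350 g) were fasted 12 h, with a femoral catheter implanted the day before. Under isoflurane, 100 µl of CMS at 50 mg/ml in 0.4% NaCl (15 mg/kg) was sprayed intratracheally with a MicroSprayer (n=5). Arterial plasma was sampled from 0 to 300 min. CMS (after sulfuric acid hydrolysis) and colistin were measured by LC-MS/MS. Noncompartmental analysis: trapezoidal AUC, terminal log-linear half-life.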

[2] = tested on: Rattus norvegicus; assay: AUC in Sprague-Dawley rat assessed as Colistin level at 15 mg/kg administered via intratracheal nebulization; assay type: ADME, organism-based, Plasma; set-up: dose 15 mg/kg, route endotracheal; conditions: in vivo, inhaled_or_intranasal; how it was run: as §1
[3] = tested on: Rattus norvegicus; assay: AUC in Sprague-Dawley rat at 15 mg/kg administered via intratracheal nebulization; assay type: ADME, organism-based, Plasma; set-up: dose 15 mg/kg, route endotracheal; conditions: in vivo, inhaled_or_intranasal; how it was run: as §1
[4] = tested on: Rattus norvegicus; assay: Volume of distribution at steady state in Sprague-Dawley rat at 15 mg/kg, iv; assay type: ADME, organism-based; set-up: dose 15 mg/kg, route intravenous; conditions: in vivo
How it was run: (§2)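 CMS in 0.9% NaCl, 15 mg/kg, was given as an i.v. bolus through a femoral vein catheter to fasted male Sprague-Dawley rats (n=6). Arterial plasma was drawn at 0–180 min. CMS (measured as colistin after acid hydrolysis) and colistin were quantified by LC-MS/MS. Individual noncompartmental analysis; Vss = dose × AUMC / AUC².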

[5] = tested on: Rattus norvegicus; assay: Half life in Sprague-Dawley rat at 15 mg/kg, iv; assay type: ADME, organism-based; set-up: dose 15 mg/kg, route intravenous; conditions: in vivo; how it was run: as §2
[6] = tested on: Rattus norvegicus; assay: AUC in Sprague-Dawley rat assessed as Colistin level at 15 mg/kg, iv; assay type: ADME, organism-based, Plasma; set-up: dose 15 mg/kg, route intravenous; conditions: in vivo; how it was run: as §2
[7] = tested on: Rattus norvegicus; assay: AUC in Sprague-Dawley rat at 15 mg/kg, iv; assay type: ADME, organism-based, Plasma; set-up: dose 15 mg/kg, route intravenous; conditions: in vivo; how it was run: as §2
[8] = tested on: Rattus norvegicus; assay: Half life in Sprague-Dawley rat assessed as Colistin level at 15 mg/kg administered via intratracheal nebulization; assay type: ADME, organism-based; set-up: dose 15 mg/kg, route endotracheal; conditions: in vivo, inhaled_or_intranasal; how it was run: as §1
[9] = tested on: Rattus norvegicus; assay: Bioavailability in Sprague-Dawley rat at 15 mg/kg administered via intratracheal nebulization; assay type: ADME, organism-based; conditions: in vivo, inhaled_or_intranasal
How it was run: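 CMS bioavailability after intratracheal nebulization in rats (15 mg/kg) was taken as the mean CMS plasma AUC after nebulization divided by the mean CMS AUC after i.v. dosing at the same dose. It is reported as an average value.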

[10] = tested on: Rattus norvegicus; assay: Half life in Sprague-Dawley rat at 15 mg/kg administered via intratracheal nebulization; assay type: ADME, organism-based; set-up: dose 15 mg/kg, route endotracheal; conditions: in vivo, inhaled_or_intranasal; how it was run: as §1
[11] = tested on: Rattus norvegicus; assay: Half life in Sprague-Dawley rat assessed as Colistin level at 15 mg/kg, iv; assay type: ADME, organism-based; set-up: dose 15 mg/kg, route intravenous; conditions: in vivo; how it was run: as §2

COLISTIMETHATE SODIUM was tested, and the Cmax [1] was 5600 ng/mL, the AUC [2] was 607 µg·min/mL and the AUC [3] was 756 µg·min/mL. For the same sequence, the Vdss [4] was 0.33 L/kg, the t1/2 [5] was 22 min and the AUC [6] was 160 µg·min/mL. For the same sequence, the AUC [7] was 1079 µg·min/mL, the t1/2 [8] was 63.6 min and the F [9] was 70%. The t1/2 [10] was 21 min and the t1/2 [11] was 35.5 min.
